15 compounds from PubChem BioAssay can be followed below.

Activity calls are given as the source filed them. Unless noted, no stated cut-off is given here; in the data, active means inhibition above about 30%; inactive means the rest.

In test [1] the target is Pantothenate synthetase (Mycobacterium tuberculosis (strain ATCC 25618 / H37Rv)) (UniProt P9WIL5). Put plainly: Coupled enzyme confirmation of inhibitors against recombinant Mtb PanC (AID 375; call rule not given here;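 further: 0% = full reaction with vehicle and 100% = no enzyme background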). To be noted: coupled enzyme assay; at 10 µM, stronger effect = higher value.
Sequence of Pantothenate synthetase (Mycobacterium tuberculosis (strain ATCC 25618 / H37Rv)) (P9WIL5 whole entry, looked up): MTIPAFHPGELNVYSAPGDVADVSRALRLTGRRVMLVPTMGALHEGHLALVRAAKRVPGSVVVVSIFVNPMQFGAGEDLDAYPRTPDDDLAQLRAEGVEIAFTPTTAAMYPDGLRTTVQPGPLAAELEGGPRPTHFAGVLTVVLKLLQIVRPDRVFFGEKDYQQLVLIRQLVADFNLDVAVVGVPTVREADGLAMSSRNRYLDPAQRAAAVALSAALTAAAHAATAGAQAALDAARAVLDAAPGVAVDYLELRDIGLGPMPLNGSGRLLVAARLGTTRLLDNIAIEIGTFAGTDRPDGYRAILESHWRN
Test [2] can be described thus: Her2 expression decrease, cell viability multiplex – SKBR3 breast tumor cells, AlphaScreen, ATP viability, primary screen (AID 461;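 active means Her2 level under about 52% in both replicate screens, with viability over 70% of control, limit read from the data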;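 on Her2 level: lower value means less Her2 protein in the cells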;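 on viability: percent of carrier control wells set as 100% viability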). Particulars: SKBR3 Her2 protein level, 18-24 h, measured here: SKBR3 viability, ATP luminescence, at 10 µM. On the technique in general: In Alpha technology, singlet oxygen from a donor bead excites a nearby acceptor bead.
The target of test [3] is Receptor tyrosine-protein kinase erbB-2 (Homo sapiens) (UniProt P04626). The test is described as above. Particulars: 18-24 h, at 10 µM, stronger effect = lower value.
Sequence of Receptor tyrosine-protein kinase erbB-2 (Homo sapiens) (P04626 whole entry, looked up): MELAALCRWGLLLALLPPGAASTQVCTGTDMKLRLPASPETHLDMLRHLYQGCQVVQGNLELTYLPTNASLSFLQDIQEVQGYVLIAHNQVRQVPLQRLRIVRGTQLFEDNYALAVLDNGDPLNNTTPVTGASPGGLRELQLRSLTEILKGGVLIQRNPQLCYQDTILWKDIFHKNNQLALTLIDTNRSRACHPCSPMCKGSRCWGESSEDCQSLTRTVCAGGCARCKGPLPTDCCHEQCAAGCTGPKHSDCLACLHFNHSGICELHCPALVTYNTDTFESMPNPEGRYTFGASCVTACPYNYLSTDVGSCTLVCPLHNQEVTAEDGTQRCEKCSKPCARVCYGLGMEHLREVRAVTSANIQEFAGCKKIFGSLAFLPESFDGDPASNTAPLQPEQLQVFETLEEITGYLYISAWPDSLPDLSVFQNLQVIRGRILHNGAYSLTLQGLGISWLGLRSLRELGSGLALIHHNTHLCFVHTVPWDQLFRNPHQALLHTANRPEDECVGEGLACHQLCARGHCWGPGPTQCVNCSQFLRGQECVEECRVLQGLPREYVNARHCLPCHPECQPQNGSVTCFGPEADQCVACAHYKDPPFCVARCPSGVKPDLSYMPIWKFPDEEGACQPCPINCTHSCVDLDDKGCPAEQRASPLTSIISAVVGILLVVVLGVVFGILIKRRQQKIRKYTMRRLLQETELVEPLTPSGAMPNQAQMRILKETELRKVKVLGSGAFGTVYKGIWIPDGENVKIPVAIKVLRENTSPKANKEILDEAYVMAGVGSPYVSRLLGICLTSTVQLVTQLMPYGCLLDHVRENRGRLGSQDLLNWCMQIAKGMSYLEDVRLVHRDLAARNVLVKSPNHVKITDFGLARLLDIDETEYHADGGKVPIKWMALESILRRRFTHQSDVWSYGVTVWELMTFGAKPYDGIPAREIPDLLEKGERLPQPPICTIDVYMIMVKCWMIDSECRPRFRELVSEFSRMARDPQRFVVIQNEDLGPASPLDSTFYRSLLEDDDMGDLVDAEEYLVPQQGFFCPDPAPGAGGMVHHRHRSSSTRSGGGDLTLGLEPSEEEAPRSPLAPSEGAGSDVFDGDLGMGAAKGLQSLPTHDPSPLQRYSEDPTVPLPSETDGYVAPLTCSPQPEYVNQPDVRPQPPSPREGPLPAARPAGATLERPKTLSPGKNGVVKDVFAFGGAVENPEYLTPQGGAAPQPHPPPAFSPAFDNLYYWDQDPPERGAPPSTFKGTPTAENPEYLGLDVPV
Test [4] can be described thus: reduced viability of SK-BR-3 breast cancer cells – cell-based, 24 h, human, pilot screen (AID 572;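 active means viability at or below 10% of carrier control in both of two separate runs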;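 further: compound exposure lasted between 18 and 24 h rather than exactly 24 h; 100% = carrier-treated control wells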). Particulars: SK-BR-3 viability, CellTiter-Glo luminescence, at 10 µM, stronger effect = lower value.
Test [5] in a line: HUVEC growth inhibition – cell-based, human, primary screen (AID 575;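 active means viability at or below 30% in both replicate assays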;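 further: 100% = median of untreated cell wells with 0.1% DMSO on each plate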). To be noted: HUVEC proliferation, CellTiter-Glo luminescence, 72 h; at 10 µM; stronger effect = lower value. Summed up:
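System: primary human umbilical vein endothelial cells; Quantity: 1250 endothelial cells in each well; Buffer or medium: supplemented EBM, 2% fetal bovine serum; Doses: one dose, 10 µM final, 0.1% DMSO; Incubation: 72 h compound incubation; Technique: ATP-based CellTiter-Glo luminescent read; Evaluation: percent of median DMSO-control luminescence; Controls: vehicle and MePR control wells.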
A general note: In ATP-based viability assays light output follows the ATP content of the culture.

The nature of test [6]: H69AR cell proliferation blockers – human, duplicate replicates, primary screen (AID 580;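 active means viability at or under a set limit in both replicates, limit being median viability minus 3 SD, cut at about 48% in these data, passing the limit was not always enough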;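 further: 100% = mean luminescence of untreated wells and 0% = no signal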). To be noted: H69AR lung tumor cells viability, ATP luminescence, 72 h; at 10 µM; stronger effect = lower value.
The nature of test [7]: MRP1 drug-resistance reversers in H69AR cells – cell-based, doxorubicin co-treatment, pilot screen (AID 601;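 active means viability loss from added drug above about 55%, and viability with drug at most 40%, in both replicates, limit read from the data, passing the limit was not always enough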). Particulars: CellTiter-Glo, 72 h, at 10 µM; for differential viability (reversal): stronger effect = higher value.
Test [8] is described as follows: yeast transport mutant growth inhibition pilot in 384-well plates, post-Golgi transport modulator project (AID 636; in the data active means inhibition above about 31%). To be noted: absorbance 615 nm, about 18 h, stronger effect = higher value.
A short description of test [9]: growth suppression of yeast trafficking mutant, preliminary HTS, modulators of trafficking downstream of Golgi apparatus project, 1536-format plate, OD 615 nm (AID 637). To be noted: yeast transport mutant growth, absorbance 615 nm, 18 h; stronger effect = higher value.
The mark [10] stands for this setting: H69AR cells + 2 uM doxorubicin, measured here: viability with 2 uM doxorubicin, stronger effect = lower value.
Setting [11] is: H69AR cells, compound alone cytotoxicity.

For `CCN1c2nc3c(C)cccn3c(=O)c2CC2(C(=O)N(C)C(=O)N(C)C2=O)C1C` (stereo not given), the inhibition (as a rule, the relative decrease from the control value, in per cent) in test [1] was 0% (inactive); in test [8], -4.59% (inactive); in [9], -2.13% (inactive). In addition, the viability – broadly, a read-out of living cells in per cent, often relative to untreated cells – in test [2] is 101%; in [4], 101% (inactive); in [5], 88.9% (inactive); in test [6] it was 91.4% (inactive); in test [7] (setting [10]), 87%; in test [7] (setting [11]), 91.4%. The Her2 level in [3] was 94.5% (inactive). The differential viability (reversal) in [7] (H69AR cells + 2 uM doxorubicin) is 4.38% (inactive).

On to `O=c1[nH]c(=O)n(CCc2ccccc2)c(O)c1C=NCCN1CCNCC1`, for which the inhibition is 6% (inactive) in [1], -1.58% (inactive) in test [8] and 5.16% (inactive) in [9]. Further, the viability in test [2] was 99%; in test [4] it was 99% (inactive); in test [5] it was 108% (inactive); in test [6], 93% (inactive); in test [7] (setting [10]), 91.3%; in test [7] (setting [11]) it was 93%. For the same compound, the Her2 level in [3] was 91.5% (inactive). In addition, the differential viability (reversal) in test [7] (H69AR cells + 2 uM doxorubicin) was 1.67% (inactive).

As to `N#Cc1ccccc1Cn1cc(C(=O)c2ccco2)c2ccccc21`, the inhibition in [1] was 0% (inactive); in test [8], -4.32% (inactive); in test [9], 14.5% (inactive). The viability is 98.5% in [2]; 98.5% (inactive) in [4]; 105% (inactive) in test [5]; 82% (inactive) in test [6]; 85% in test [7] (setting [10]); 82% in [7] (setting [11]). Besides, in [3], the Her2 level is 96% (inactive). Further, the differential viability (reversal) in test [7] (H69AR cells + 2 uM doxorubicin) was -3.02% (inactive).

In the case of `CC1CCC(C(=O)NC(C(=O)N2CCC3(CC2)OCCO3)C(C)C)CC1` (stereo not given), the inhibition was 3% (inactive) in test [1], -6.36% (inactive) in test [8] and -5.25% (inactive) in test [9]. Besides, the viability is 96.5% in [2]; 96.5% (inactive) in test [4]; 114% (inactive) in test [5]; 99.5% (inactive) in [6]; 91% in [7] (setting [10]); 99.5% in [7] (setting [11]). Also, the Her2 level in test [3] was 98.5% (inactive). In addition, the differential viability (reversal) in test [7] (H69AR cells + 2 uM doxorubicin) was 8.49% (inactive).

Consider `Cc1ccc(-c2nc(CS(=O)CC(=O)N3CCC4(CC3)OCCO4)c(C)o2)cc1` (stereo not given), for which the inhibition in [1] was 0% (inactive); in test [8] it was -4.42% (inactive); in test [9] it was -0.79% (inactive). Besides, the viability in test [2] is 92.5%; in test [4] it was 92.5% (inactive); in test [5], 96.4% (inactive); in [6], 85.1% (inactive); in test [7] (setting [10]), 95.7%; in [7] (setting [11]), 85.1%. Further, the Her2 level in test [3] is 99% (inactive). Besides, the differential viability (reversal) in test [7] (H69AR cells + 2 uM doxorubicin) was -10.6% (inactive).

Turning to `O=c1c2ccccc2nc(CSc2ncnc3nc[nH]c23)n1-c1ccccc1`, the inhibition was 0% (inactive) in test [1], -1.92% (inactive) in [8] and -10.5% (inactive) in test [9]. Also, the viability in test [2] was 96%; in test [4] it was 96% (inactive); in [5], 87.6% (inactive); in [6], 80.9% (inactive); in test [7] (setting [10]), 89.6%; in test [7] (setting [11]) it was 80.9%. For the same compound, the Her2 level in [3] was 97.5% (inactive). Further, in test [7] (H69AR cells + 2 uM doxorubicin), the differential viability (reversal) is -8.74% (inactive).

As to `CC(=O)C1C(=O)NC23CCCCC2C1c1ccccc1O3` (stereo not given), the inhibition in test [1] is 0% (inactive); in test [8], -3.87% (inactive); in [9], -0.16% (inactive). Besides, the viability in [2] is 88%; in test [4], 88% (inactive); in [5] it was 109% (inactive); in [6], 99.3% (inactive); in test [7] (setting [10]) it was 95%; in test [7] (setting [11]) it was 99.3%. The Her2 level in test [3] was 91.5% (inactive). Further, in test [7] (H69AR cells + 2 uM doxorubicin), the differential viability (reversal) is 4.31% (inactive).

For the compound `CSc1ccc(C(=O)C(C)(C)N2CCOCC2)cc1`, the inhibition in [1] was 0% (inactive); in [8], -2.76% (inactive); in test [9] it was 6.56% (inactive). Also, the viability in test [2] was 106%; in [4] it was 106% (inactive); in test [5], 112% (inactive); in test [6], 105% (inactive); in test [7] (setting [10]) it was 87.2%; in test [7] (setting [11]) it was 105%. Further, the Her2 level in [3] is 107% (inactive). Further, the differential viability (reversal) in test [7] (H69AR cells + 2 uM doxorubicin) was 18.2% (inactive).

Regarding `CC1CCN2c3nc4ccccn4c(=O)c3CC3(C(=O)N(C)C(=O)N(C)C3=O)C2C1` (stereo not given), the figures for the inhibition in test [1], in test [8] and in test [9] were 0% (inactive), -1.32% (inactive) and 1.64% (inactive), respectively. Moreover, the viability was 101% in [2]; 101% (inactive) in test [4]; 93% (inactive) in test [5]; 93.5% (inactive) in test [6]; 102% in test [7] (setting [10]); 93.5% in [7] (setting [11]). In addition, the Her2 level in test [3] was 72.5% (inactive). In addition, in test [7] (H69AR cells + 2 uM doxorubicin), the differential viability (reversal) was -8.53% (inactive).

Regarding `CC(C)C(=O)N1CCN(CCN=Cc2c(O)n(C)c(=O)n(C)c2=O)CC1`, the inhibition was 3% (inactive) in test [1], -5.39% (inactive) in test [8] and -1.48% (inactive) in test [9]. Also, the viability in test [2] was 100%; in [4], 100% (inactive); in test [5] it was 122% (inactive); in [6] it was 96.5% (inactive); in [7] (setting [10]) it was 96.7%; in test [7] (setting [11]), 96.5%. For the same compound, in [3], the Her2 level is 116% (inactive). Besides, in [7] (H69AR cells + 2 uM doxorubicin), the differential viability (reversal) was -0.17% (inactive).

In the case of `CCCCCCn1c(O)c(C=NC2CCN(Cc3ccccc3)CC2)c(=O)[nH]c1=O`, the inhibition in test [1] was 0% (inactive); in test [8], -1.05% (inactive); in test [9], 4.84% (inactive). Moreover, the viability is 83% in test [2]; 83% (inactive) in test [4]; 72.3% (inactive) in test [5]; 74.8% (inactive) in test [6]; 68.8% in [7] (setting [10]); 74.8% in test [7] (setting [11]). In [3], the Her2 level is 67.5% (inactive). Further, the differential viability (reversal) in [7] (H69AR cells + 2 uM doxorubicin) was 5.99% (inactive).

Take `OCCOCC#CCN1CCOCC1`: the inhibition was 0% (inactive) in test [1], -1.45% (inactive) in [8] and 1.31% (inactive) in test [9]. Also, the viability in test [2] is 102%; in test [4], 102% (inactive); in test [5], 101% (inactive); in test [6], 93.8% (inactive); in [7] (setting [10]), 89.9%; in test [7] (setting [11]) it was 93.8%. The Her2 level in test [3] is 114% (inactive). Moreover, the differential viability (reversal) in test [7] (H69AR cells + 2 uM doxorubicin) is 3.84% (inactive).

With `O=C(c1sc2ccccc2c1Cl)N1CCC2(CC1)OCCO2`, the inhibition in [1] is 0% (inactive); in test [8], 0.13% (inactive); in [9] it was -7.5% (inactive). Further, the viability was 90.5% in [2]; 90.5% (inactive) in [4]; 94.7% (inactive) in test [5]; 109% (inactive) in test [6]; 102% in test [7] (setting [10]); 109% in [7] (setting [11]). The Her2 level in test [3] is 136% (inactive). In addition, the differential viability (reversal) in [7] (H69AR cells + 2 uM doxorubicin) was 6.83% (inactive).

In the case of `O=C(Cn1c2c(c(-c3ccccc3Cl)cc1=O)CCC2)N1CCC2(CC1)OCCO2`, the inhibition was 6% (inactive) in test [1], -1.18% (inactive) in [8] and -6.61% (inactive) in [9]. Also, the viability in test [2] was 102%; in test [4], 102% (inactive); in test [5] it was 108% (inactive); in test [6], 96.8% (inactive); in test [7] (setting [10]), 112%; in test [7] (setting [11]) it was 96.8%. The Her2 level in test [3] was 115% (inactive). Also, the differential viability (reversal) in test [7] (H69AR cells + 2 uM doxorubicin) was -15.4% (inactive).

Regarding `CC(C)(C)C(O)C(Oc1ccc(Cl)cc1)n1cncn1` (stereo not given), the results for the inhibition in test [1], in test [8] and in [9] were 9% (inactive), -4.46% (inactive) and 94% (active), respectively. Moreover, the viability in test [2] was 86.5%; in [4], 86.5% (inactive); in test [5], 88.2% (inactive); in [6], 87.2% (inactive); in test [7] (setting [10]), 81.7%; in test [7] (setting [11]), 87.2%. The Her2 level in test [3] is 83.5% (inactive). Further, the differential viability (reversal) in test [7] (H69AR cells + 2 uM doxorubicin) was 5.54% (inactive).
